# High-throughput results: PubChem, The Scripps Research Institute Molecular Screening Center
# UHRF1 binding – blocks human UHRF1 binding to methylated DNA; hit rate 0.75% among 370,000; AID 687016; UHRF1 binding to methylated oligo, TR-FRET; Q96T88; inhibition, % at 4.4 µM; in the data active = inhibition above about 21%;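 note: UHRF1 SRA domain binding a hemimethylated CpG hairpin DNA probe; 0% = median of test compound wells and 100% = reference inhibitor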
# MBD2 inh – MBD2-methylated oligo binding inhibition | Q9UBB5 | TR-FRET, MBD2 binding to methylated oligonucleotide | inhibition, % at 4.4 µM | hit rate 0.31% among 370,000 | AID 686964; in the data active = inhibition above about 13%
# ARFGAP1 inh – rat ARFGAP1 inhibition; Q62848; Arfgap1-stimulated ARF1 GTP hydrolysis, GDP FP detection; inhibition, % at 16.5 µM; hit rate 0.26% among 360,000;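 active = inhibition above a per-plate limit, mean inhibition of low control wells plus 3 SD, cut at about 25% in these data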;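 note: 0% = DMSO wells with enzyme and 100% = wells lacking Arfgap1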
# Target sequence (Q62848 1-136 limits assumed): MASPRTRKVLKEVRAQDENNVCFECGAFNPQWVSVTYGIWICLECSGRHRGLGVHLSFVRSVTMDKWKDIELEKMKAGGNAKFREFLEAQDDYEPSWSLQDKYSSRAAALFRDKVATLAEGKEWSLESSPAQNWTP
#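 Material: truncated rat Arfgap1 GAP domain; Incubation: compound-enzyme preincubation 20 min, reaction 120 min, detection 60 min, 25 °C; Read-out: percent inhibition of Arfgap1-stimulated GTP hydrolysis; Technique: FP, GDP Alexa 633 tracer displaced from anti-GDP antibody, 620/688 nm; Controls: No-Arfgap1 wells (100%) versus DMSO full-reaction wells (0%); Replication: single well per compound.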
# TDP2 absorb – blocks human TDP2 phosphodiesterase activity; AID 720702; recombinant TDP2, T5PNP hydrolysis, p-nitrophenol absorbance 415 nm; inhibition, % at 12.8 µM; hit rate 0.34% among 370,000; O95551;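 active = inhibition above the mean of all tested compounds plus 3 SD, set per campaign, cut at about 25% in these data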;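 note: 0% = DMSO with enzyme and 100% = buffer with substrate but no TDP2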
#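 Assay system: Recombinant human TDP2 | Quantity: 120 nM TDP2 per well | Incubation: 2 h at 37 °C | Signal: Epi absorbance | Evaluation: Percent inhibition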
# LEDGF integ inh – blocks HIV-1 LEDGF/p75-dependent DNA integration; TR-FRET IN-LEDGF/p75 DNA integration, Eu/Cy5; inhibition, % at 3.7 µM; hit rate 0.64% among 370,000; AID 743269;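 active = inhibition above the screen-wide mean plus 3 SD, cut at about 13% in these data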;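 note: signal is the Cy5 over europium emission ratio at 671 and 618 nm; 0% = plate median of compound wells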
# ASAP1 GAP inh – ASAP1 ArfGAP inhibition. hit rate 0.19% among 360,000. AID 624377. ASAP1-stimulated ARF1 GTP hydrolysis, GDP FP detection. inhibition, % at 16.5 µM; in the data active = inhibition above about 25%;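 note: 0% = vehicle with enzyme and substrate and 100% = no enzyme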
# Target sequence (Q9ULH1 325-724 limits assumed): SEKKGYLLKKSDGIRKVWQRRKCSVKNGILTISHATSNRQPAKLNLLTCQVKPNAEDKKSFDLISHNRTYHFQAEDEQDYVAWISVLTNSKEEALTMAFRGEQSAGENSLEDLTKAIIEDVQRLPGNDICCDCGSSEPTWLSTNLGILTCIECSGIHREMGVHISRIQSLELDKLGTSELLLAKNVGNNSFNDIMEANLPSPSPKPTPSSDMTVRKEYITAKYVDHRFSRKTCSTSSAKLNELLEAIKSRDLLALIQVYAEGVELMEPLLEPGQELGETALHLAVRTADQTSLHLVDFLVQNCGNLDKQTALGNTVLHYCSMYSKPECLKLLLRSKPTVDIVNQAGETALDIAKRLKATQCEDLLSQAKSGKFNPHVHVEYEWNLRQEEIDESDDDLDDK
# IN multimer up – counter-screen for LEDGF/p75 integration inhibitors: HIV-1 integrase multimerization activators; activation, % at 7.7 µM; TR-FRET HIV-1 integrase multimerization, biochemical; hit rate 17% among 2,000; shares compounds with LEDGF integ inh; in the data active = activation above about 8.9%
# TRFRET interf – optically interferes with TR-FRET readout in LEDGF counter-screen | shares compounds with LEDGF integ inh | TR-FRET optical interference counterscreen, HIV-1 IN multimerization | inhibition, % at 7.7 µM | 2,000 tested, under 10 active;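 active = inhibition above the mean over all tested compounds plus 3 SD, which no compound reached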;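 note: 0% = integrase with antibodies and DMSO and 100% = antibodies without integrase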
# IN-LEDGF confirm – confirmation of HIV-1 LEDGF/p75-dependent integration inhibitors; hit rate 36% among 2,000; TR-FRET LEDGF/p75-dependent HIV-1 integration, biochemical; shares compounds with LEDGF integ inh; inhibition, % at 3.7 µM; in the data active = inhibition above about 14%
# Starred values were filed as active, the others as inactive; . = no result given. In the library only some 2% were active in any assay of this set; here they are far more common.
SMILES,UHRF1 binding,MBD2 inh,ARFGAP1 inh,TDP2 absorb,LEDGF integ inh,ASAP1 GAP inh,IN multimer up,TRFRET interf,IN-LEDGF confirm
Cn1nc2c(c1C(=O)N1CCCC(C(=O)c3cc(F)ccc3F)C1)CCCC2 (centres undefined),0.8,2.0,10.4,1.4,-0.3,2.0,.,.,.
CCOc1cc(CNc2ccc(N3CCCCC3)cc2)cc(Br)c1OCC(=O)NC(C)(C)C,-6.2,-4.6,-5.0,11.6,14.9*,-0.5,2.0,-10.2,1.9
CCCCC(=O)Nc1cc(C)c(NC(=O)c2ccco2)cn1,-0.3,4.4,3.1,-7.0,26.7*,8.6,0.6,-2.8,0.3
COCCN1C(=O)C2=C(C1=O)C1N(C)c3ccccc3[C@@]13C[C@@H](CO)N(C(C)=O)C3=N2 (some centres undefined),5.1,2.8,.,8.7,1.3,.,.,.,.
COc1ccc(-c2c(C(=O)c3ccccc3)[nH]c(N)c2C(=O)c2c[nH]c3ccccc23)cc1OC,2.8,-2.0,.,-9.6,1.9,.,.,.,.
CCOc1cc(C2Nc3ccccc3C(=O)N2c2ccccc2)ccc1O (centres undefined),6.1,3.5,-5.2,0.8,-2.0,5.2,.,.,.
COC(=O)[C@]12C[C@H](CC(=O)NCC34CC5CC(CC(C5)C3)C4)C(=O)N(Cc3ccc(Cl)cc3Cl)C1=C[C@H](C(C)(C)C)O[C@@H]2C,-1.0,-2.4,.,3.7,-2.5,.,.,.,.
COc1ncc(-c2ccc(N3C(c4ccsc4)=Cc4ccc(F)cc4C3CC(=O)c3ccco3)cc2)cn1 (centres undefined),1.2,3.3,-11.8,4.4,-4.3,-3.2,.,.,.
CCCCN1C(=O)N2Cc3cc(OC)ccc3C2CS1(=O)=O (centres undefined),-1.8,-6.3,.,1.0,-0.6,.,.,.,.
COc1ccc(/C=C2\CCc3c2nc2ccccc2c3C(=O)O)cc1OC,1.4,-7.4,4.0,8.7,14.7*,1.6,-1.2,6.3,22.4*
O=C(CSc1nnc(-c2ccco2)c(-c2ccco2)n1)Nc1ccccc1,40.8*,10.6,-19.1,-6.9,37.7*,-5.2,3.1,-15.3,54.7*
CCCCOc1ccc(C(=O)N/C(=C\c2ccc([N+](=O)[O-])cc2)C(=O)OCc2ccco2)cc1,-1.5,7.2,-0.4,1.0,20.7*,-3.8,0.2,-1.2,-2.3
Cc1cc2c(NC(=O)Nc3ccc(C(F)(F)F)cc3)cccc2nn1,4.1,-8.4,0.8,23.1,29.9*,6.7,7.8,-27.9,6.0
N#Cc1nc(-c2cccs2)oc1NCc1ccccc1,-2.4,4.4,-1.7,-0.1,14.4*,12.3,4.5,-16.8,16.8*
COc1ccc(-c2nc3c(C)cc(Br)cn3c2Cc2cccc(F)c2)cc1OC,9.6,2.7,-9.5,3.5,-5.9,3.0,.,.,.
CN(CCc1ccccc1)C(=O)c1ccc(NC(=O)Cc2cccc(NC(=O)C3CCN(C(=O)c4ccccc4)CC3)c2)cc1,0.6,-0.7,0.1,0.4,21.1*,14.6,-2.6,13.0,0.8
O=C1/C(=C/c2ccco2)Oc2c1ccc(O)c2CN1CCCCC1,13.8,0.7,3.3,5.6,22.4*,8.1,12.9*,-64.8,23.2*
COP(=O)(OC)C(=NNS(=O)(=O)c1ccc(C)cc1)c1ccccc1,1.9,5.7,4.2,-0.7,26.8*,-14.5,-0.9,4.8,-0.4
COc1ccc(-c2csc(NC(=O)c3ccccc3F)c2C(=O)O)cc1,-0.6,5.8,1.4,-4.5,15.2*,-0.2,3.2,-11.4,9.9
O=C(CN1CCOCC1)Nc1scc2c1c(=O)oc1ccccc12,-0.6,-6.7,-8.0,7.2,-2.4,4.5,.,.,.
Cc1ccc(-n2nc3cc(C)c(N)cc3n2)cc1,-0.8,-7.3,7.2,1.5,5.1,11.4,.,.,.
O=S1(=O)c2c(cccc2N2CCSCC2)Oc2ccccc2CN1Cc1cn(Cc2cccc(F)c2)nn1,4.0,0.4,.,2.6,4.5,.,.,.,.
COc1ccc(C(=O)NC2CCN(C(=S)Nc3ccc(C)cc3)CC2)cc1,2.1,0.2,4.7,-4.8,4.2,-0.4,.,.,.
O=C(CSc1ccccc1)Nc1cccc(NC(=O)c2ccco2)c1,-0.3,6.3,-0.6,-4.9,16.4*,5.7,0.9,-4.7,-8.8
c1cc(CNc2ccc(N3CCOCC3)cc2)ccn1,-4.8,1.0,-4.0,22.5,15.8*,8.7,6.4,-22.6,-9.1
SMILES,UHRF1 binding,MBD2 inh,ARFGAP1 inh,TDP2 absorb,LEDGF integ inh,ASAP1 GAP inh,IN multimer up,TRFRET interf,IN-LEDGF confirm
Clc1ccc([C@H]2OC[C@@]3(CNCc4ccc5c(c4)OCO5)CS[C@H](c4ccc(Cl)cc4)N23)cc1,3.8,8.1,.,-7.9,2.8,.,.,.,.
Cc1ccc(-c2cc(-c3nnc(SCc4cccc5ccccc45)n3N)[nH]n2)cc1,1.0,7.4,.,1.1,1.3,.,.,.,.
COc1cc(-c2ccc3c(=O)c4ccccc4sc3c2)cc(OC)c1OC,-2.9,-3.5,-4.4,2.7,16.1*,-1.8,9.3*,-31.6,-8.2
CN1C2CCC1/C(=C/c1cccn1C)C(=O)/C2=C\c1cccn1C,-6.8,-9.2,-3.8,10.5,13.5*,-4.3,0.0,0.1,-2.6
Cc1ccc(OCC(=O)N(C)CC(=O)NCc2ccco2)c(Br)c1,8.3,6.4,13.9,-3.8,1.9,-20.6,.,.,.
CSc1nnc(-c2ccco2)c(-c2ccco2)n1,18.0,0.2,-13.6,22.6,27.3*,5.1,5.1,-25.6,45.3*
COC(=O)c1ccc(Cn2ccc3ccc(-c4ccc5ccn(C(=O)c6ccc(C)cc6)c5c4)cc32)cc1,1.5,3.6,.,-11.2,2.9,.,.,.,.
COc1cc(COC(=O)c2cnc(C)cn2)c(OC)cc1Br,-0.5,-1.4,-0.8,13.5,36.7*,2.6,3.2,-16.2,3.9
COC(=O)C12C=C3CC(C4CC4)=C3C(=O)N1Cc1[nH]c3ccccc3c1C2 (centres undefined),-5.7,-2.1,.,-6.2,5.0,.,.,.,.
COc1ccc2[nH]c(=O)c(C(=O)O)cc2c1,2.2,0.4,-4.2,16.8,-2.9,-8.4,.,.,.
COc1cccc(C2=CC(=O)C[C@H](c3ccc(F)cc3)C2)c1,-2.1,5.3,6.1,0.0,0.7,-5.8,.,.,.
CCCCCCCCCCCCN1CCSCCS1(=O)=O,2.4,1.3,0.3,-12.6,21.6*,2.1,-0.1,0.1,4.2
Cn1nc(C(F)(F)F)c(C#N)c1N1CCN(c2ccccc2)CC1,-0.6,1.9,9.6,-3.4,-0.5,-12.4,.,.,.
O=C(c1ccc2c(c1)N(Cc1ccccc1F)C(=O)c1ccccc1S2)N1CCOCC1,-1.3,1.3,-10.8,1.0,30.0*,-15.2,0.5,-2.6,-7.4
